Here are results for 28 compounds from ChEMBL document CHEMBL1132383, “Cardioselective antiischemic ATP-sensitive potassium channel (K(ATP)) openers. 6. Effect of modifications at C6 of benzopyranyl cyanoguanidines” (J Med Chem, 1999).

Common to all, as to format: functional
For assay [1], the species on record is Rattus norvegicus. The assay can be described thus: In vitro relaxation of rat aorta precontracted with methoxamine. Put shortly:
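Rat aortic rings precontracted with methoxamine. IC50 is the concentration giving relaxation, reported as the mean of n = 4 or more.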

Assay [2] is filed under the species Rattus norvegicus. The assay can be described thus: Antiischemic potency by measurement of increase in time to contracture in globally ischemic isolated perfused rat hearts. The method, boiled down: (§1)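 Isolated rat hearts, perfused and then subjected to global ischemia. Activity is read as the lengthening of time to onset of ischemic contracture. Compounds were first tested at 10 μM. EC25 for increasing time to contracture was then determined.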

A short description of assay [3]: Ratio of Antiischemic potency to vasorelaxant potency. Put shortly: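 Selectivity is calculated as the EC25 for lengthening time to contracture in globally ischemic isolated rat hearts divided by the IC50 for relaxing methoxamine-contracted rat aorta.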
The species named for assay [4] is Rattus norvegicus. The assay can be described thus: Antiischemic potency by measurement of increase in time to contracture in globally ischemic isolated perfused rat hearts at 1 uM. Put shortly:
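Isolated perfused rat hearts under global ischemia, compound present at 1 μM. Cardioprotection is read as the increase in time to onset of ischemic contracture.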

For assay [5], the species on record is Rattus norvegicus. The assay can be described thus: Antiischemic potency by measurement of increase in time to contracture in globally ischemic isolated perfused rat hearts. Put shortly:
as §1

`CC1(C)Oc2ccc(S(=O)(=O)N3CCC(Cc4ccccc4)CC3)cc2[C@@H](/N=C(\NC#N)Nc2ccc(Cl)cc2)[C@@H]1O` registered an IC50 in the assay listed under Rattus norvegicus [1] greater than 30000 nM. This compound also gave an EC25 in the assay filed under Rattus norvegicus [2] of 940 nM.

Turning to `CC1(C)Oc2ccc(S(=O)(=O)N3CCCCC3)cc2[C@@H](/N=C(\NC#N)Nc2ccc(Cl)cc2)[C@@H]1O`, the IC50 in the assay listed under Rattus norvegicus [1] came to 1900 nM. Moreover, the Ratio in assay [3] came to 0.14. In addition, the EC25 in the assay filed under Rattus norvegicus [2] was 270 nM.

Regarding `CC1(C)Oc2ccc(S(=O)(=O)c3ccccc3)cc2[C@@H](/N=C(\NC#N)Nc2ccc(Cl)cc2)[C@@H]1O`, the IC50 in the assay listed under Rattus norvegicus [1] was determined as 500 nM. In assay [3], the Ratio was found to be 1.6. In the assay listed under Rattus norvegicus [2], this compound gave an EC25 of 800 nM.

In the assay filed under Rattus norvegicus [2], `CC(C)CN(C)S(=O)(=O)c1ccc2c(c1)[C@@H](/N=C(\NC#N)Nc1ccc(Cl)cc1)[C@H](O)C(C)(C)O2` registered an EC25 of 250 nM.

Compound `CC1(C)Oc2ccc(S(N)(=O)=O)cc2[C@@H](/N=C(\NC#N)Nc2ccc(Cl)cc2)[C@@H]1O` had an IC50 in the assay listed under Rattus norvegicus [1] of 41300 nM. In the assay listed under Rattus norvegicus [2], this compound had an EC25 greater than 10000 nM.

In the assay filed under Rattus norvegicus [1], `CC1(C)Oc2ccc(S(=O)(=O)Nc3ccccc3)cc2[C@@H](/N=C(\NC#N)Nc2ccc(Cl)cc2)[C@@H]1O` showed an IC50 of 3300 nM. Besides, the Ratio in assay [3] came out at 0.6. Further, the EC25 in the assay filed under Rattus norvegicus [2] stood at 1900 nM.

Take `CC1(C)Oc2ccc(S(=O)(=O)NC3CCCCC3)cc2[C@@H](/N=C(\NC#N)Nc2ccc(Cl)cc2)[C@@H]1O`: half-maximal inhibition in the assay filed under Rattus norvegicus [1] (IC50) was put at 11700 nM. In assay [3], the Ratio turned out to be 0.19. In the assay filed under Rattus norvegicus [2], this compound showed an EC25 of 2200 nM.

Turning to `CCN(CC(F)(F)F)S(=O)(=O)c1ccc2c(c1)[C@@H](/N=C(\NC#N)Nc1ccc(Cl)cc1)[C@H](O)C(C)(C)O2`, the EC25 in the assay filed under Rattus norvegicus [2] was 260 nM.

As to `CC1(C)Oc2ccc(Cc3ccccc3)cc2[C@@H](/N=C(\NC#N)Nc2ccc(Cl)cc2)[C@@H]1O`, the IC50 in the assay listed under Rattus norvegicus [1] was found to be 10000 nM. The Ratio in assay [3] is 1.1. Further, the EC25 in the assay filed under Rattus norvegicus [2] amounted to 11100 nM.

In the case of `CC1(C)Oc2ccc(C#N)cc2[C@@H](/N=C(\NC#N)Nc2ccc(Cl)cc2)[C@@H]1O`, in assay [3], the Ratio is 1.4. This compound also came in with an EC25 in the assay filed under Rattus norvegicus [2] of 2500 nM.

In the assay filed under Rattus norvegicus [2], `CC1CCN(S(=O)(=O)c2ccc3c(c2)[C@@H](/N=C(\NC#N)Nc2ccc(Cl)cc2)[C@H](O)C(C)(C)O3)CC1` showed an EC25 of 650 nM.

`CC1(C)Oc2ccc(C(=O)Nc3ccccc3)cc2[C@@H](/N=C(\NC#N)Nc2ccc(Cl)cc2)[C@@H]1O` displayed an IC50 in the assay listed under Rattus norvegicus [1] greater than 100000 nM. This compound yielded a concentration for an effect of 25% (EC25) in the assay listed under Rattus norvegicus [2] greater than 10000 nM.

Consider `CC1(C)Oc2ccc(C#N)cc2[C@@H](N2CCCC2=O)[C@@H]1O` [CROMAKALIM], for which the Ratio in assay [3] turned out to be 278. The same compound gave an EC25 in the assay listed under Rattus norvegicus [2] of 8900 nM.

Compound `C=C(c1ccccc1)c1ccc2c(c1)[C@@H](/N=C(\NC#N)Nc1ccc(Cl)cc1)[C@H](O)C(C)(C)O2` yielded an IC50 in the assay filed under Rattus norvegicus [1] of 10700 nM. In addition, the Activity in the assay filed under Rattus norvegicus [4] stood at 3%.

As to `COP(=O)(c1ccccc1)c1ccc2c(c1)[C@@H](/N=C(\NC#N)Nc1ccc(Cl)cc1)[C@H](O)C(C)(C)O2` (some centres undefined), in the assay listed under Rattus norvegicus [1], the IC50 came to 44100 nM. The Ratio in assay [3] was 0.05. Also, the EC25 in the assay listed under Rattus norvegicus [2] is 2400 nM.

In the assay listed under Rattus norvegicus [1], `CC(C)(C)C(=O)c1ccc2c(c1)[C@@H](/N=C(\NC#N)Nc1ccc(Cl)cc1)[C@H](O)C(C)(C)O2` yielded an IC50 of 5400 nM. Further, in assay [3], the Ratio amounted to 0.33. Further, the EC25 in the assay listed under Rattus norvegicus [2] is 1800 nM.

For the compound `CC1(C)Oc2ccc(C(=O)Cc3ccccc3)cc2[C@@H](/N=C(\NC#N)Nc2ccc(Cl)cc2)[C@@H]1O`, in the assay filed under Rattus norvegicus [1], the IC50 came out at 6800 nM. In addition, the Ratio in assay [3] came to 0.06. Moreover, the EC25 in the assay filed under Rattus norvegicus [2] turned out to be 400 nM.

For the compound `CC(C)N(C(C)C)S(=O)(=O)c1ccc2c(c1)[C@@H](/N=C(\NC#N)Nc1ccc(Cl)cc1)[C@H](O)C(C)(C)O2`, the EC25 in the assay listed under Rattus norvegicus [2] was found to be 240 nM.

For the compound `CCN(CC)S(=O)(=O)c1ccc2c(c1)[C@@H](/N=C(\NC#N)Nc1ccc(Cl)cc1)[C@H](O)C(C)(C)O2`, the IC50 in the assay filed under Rattus norvegicus [1] worked out at 1100 nM. In assay [3], the Ratio was found to be 0.27. The compound further came in with an EC25 in the assay filed under Rattus norvegicus [2] of 300 nM.

Take `CC1CC(C)CN(S(=O)(=O)c2ccc3c(c2)[C@@H](/N=C(\NC#N)Nc2ccc(Cl)cc2)[C@H](O)C(C)(C)O3)C1` (some centres undefined): the IC50 in the assay filed under Rattus norvegicus [1] turned out to be 32100 nM. For the same compound, in assay [3], the Ratio was found to be 0.007. Also, in the assay listed under Rattus norvegicus [2], the EC25 came to 230 nM.

Consider `CC1(C)Oc2ccc(S(=O)(=O)N3CCCC(Cc4ccccc4)C3)cc2[C@@H](/N=C(\NC#N)Nc2ccc(Cl)cc2)[C@@H]1O` (some centres undefined), for which the EC25 in the assay listed under Rattus norvegicus [2] was 1100 nM.

Take `CC1(C)Oc2ccc(C(=O)c3ccccc3)cc2[C@@H](/N=C(\NC#N)Nc2ccc(Cl)cc2)[C@@H]1O`: the IC50 in the assay filed under Rattus norvegicus [1] is 7100 nM. Moreover, in assay [3], the Ratio came to 0.13. Further, the EC25 in the assay filed under Rattus norvegicus [2] stood at 900 nM.

Regarding `CC1(C)Oc2ccc(S(=O)(=O)N3CCCCCC3)cc2[C@@H](/N=C(\NC#N)Nc2ccc(Cl)cc2)[C@@H]1O`, the EC25 in the assay filed under Rattus norvegicus [2] was 600 nM.

`C[C@@H]1CCC[C@H](C)N1S(=O)(=O)c1ccc2c(c1)[C@@H](/N=C(\NC#N)Nc1ccc(Cl)cc1)[C@H](O)C(C)(C)O2` had an IC50 in the assay listed under Rattus norvegicus [1] of 500 nM. The Ratio in assay [3] came to 0.68. This compound also returned an EC25 in the assay filed under Rattus norvegicus [2] of 340 nM.

Take `CC1(C)Oc2ccc(S(=O)(=O)N3CCCC3)cc2[C@@H](/N=C(\NC#N)Nc2ccc(Cl)cc2)[C@@H]1O`: in the assay filed under Rattus norvegicus [5], the EC25 was 330 nM.

In the case of `CC1(C)Oc2ccc(S(=O)(=O)N3CCOCC3)cc2[C@@H](/N=C(\NC#N)Nc2ccc(Cl)cc2)[C@@H]1O`, the midpoint of inhibition in the assay filed under Rattus norvegicus [1], the IC50, lay at 3100 nM. In addition, the Ratio in assay [3] came to 0.32. In addition, the EC25 in the assay listed under Rattus norvegicus [2] is 1000 nM.

`CC1(C)Oc2ccc(C#N)cc2[C@H](N(Cc2ncc[nH]2)c2ccc(Cl)cc2)[C@H]1O` [BMS-191095] yielded an IC50 in the assay filed under Rattus norvegicus [1] greater than 30000 nM. Moreover, the Ratio in assay [3] was less than 0.05. The compound also had an EC25 in the assay listed under Rattus norvegicus [2] of 1400 nM.

In the assay listed under Rattus norvegicus [1], `CC(C)CN(CC(C)C)S(=O)(=O)c1ccc2c(c1)[C@@H](/N=C(\NC#N)Nc1ccc(Cl)cc1)[C@H](O)C(C)(C)O2` gave an IC50 of 9400 nM. The Ratio in assay [3] was 0.004. The EC25 in the assay listed under Rattus norvegicus [2] amounted to 40 nM.

One may read the IC50 as the concentration at which inhibition is half-maximal. By EC25 is commonly meant the point of the concentration-response curve where the effect stands at 25%. A lower EC25 goes with greater potency.
